Diaph inh CS: inhibits diaphorase or chemically oxidizes, flagging diaphorase assay artifacts; diaphorase resazurin-to-resorufin fluorescence, NADH, 16 min; bacterial (C. kluyveri) enzyme, not human; inhibition, % at 20 µM; 190,000 tested, 0.69% active; AID 1217;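 active means primary screen inhibition at 20 µM above a set limit, cut at about 50% in these data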
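Test system: bacterial diaphorase enzyme (C. kluyveri); Quantity: 0.14 U/mL diaphorase, enzyme working solution; Times: reaction incubation of 16 min at room temperature; Measured by: fluorescence of resorufin formed from resazurin, Ex 544/Em 590 nm; Benchmarks: positive control minus NADH, DMSO neutral control.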
G6PDH CS: L. mesenteroides G6PDH inhibition counter-screen; 200,000 tested, 0.12% active; AID 1020; Purified L. mesenteroides G6PDH, diaphorase/resazurin coupled fluorescence, 45 min; inhibition, % at 5 µM
L major viab: reduces viability of Leishmania major promastigotes; resazurin fluorescence viability; inhibition, % at 10 µM; 200,000 tested, 9% active; AID 1063;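 further: promastigotes grown with compound for 44 hours at 28 °C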
DTT redox prof: compounds producing H2O2 with reducing agent – biochemical, NIH compound library profiling, artefact control for MLSCN library redox annotation, primary screen; 200,000 tested, 0.03% active; activation, % at 10 µM; DTT-dependent redox cycling H2O2, phenol red/HRP absorbance; 100% = 100 µM peroxide control, 0% = buffer; AID 878;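 active means activation of at least 50% relative to the plate's high and low controls in the primary single-dose screen; inactive means activation below 50%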;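 further: compound incubated with DTT at 0.8 mM final as the reducing agent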
Diaph act CS: activates diaphorase or chemically reduces, flagging diaphorase assay artifacts; Diaphorase/resazurin coupled assay, resorufin fluorescence, 16 min; stronger effect = higher value; 1 = vehicle wells, 0 = NADH-free wells; activation factor at 20 µM; 190,000 tested, 0.005% active;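 active means diaphorase activity raised at least twofold by the compound at 20 µM; inactive means activation factor below 2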
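Test system: Clostridium kluyveri diaphorase, purified enzyme; input: enzyme 0.07 U/mL final; buffer or medium: 50 mM HEPES pH 7.4 with 4.542 mM MgCl2, 0.005% Tween 20; also added: 0.114 mM NADH and 0.1 mM resazurin, final amounts; schedule: 16 min enzyme reaction, ambient temperature; technique: fluorescence of resorufin, 544 nm excitation, 590 nm emission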
PfGluPho inh: PfG6PD (Plasmodium falciparum) enzyme inhibition; PfGluPho enzyme, NADPH resazurin-diaphorase fluorescence; inhibition, % at 20 µM; 350,000 tested, 0.78% active;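 active means inhibition reaching at least a set limit at 20 µM in the primary screen, cut at about 59% in these data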
Of the large screens only hits and unclear results are named; the others gave an inactive call. Only a selection was taken, and hits are over-represented in it overall. Unless noted, no stated cut-off is given here; in the data, active means inhibition above about 50%; inactive means the rest.

COc1cc(CNc2ncc(-c3ccc(Br)cc3)n2C)cc(OC)c1O	none (no result: Diaph inh CS, G6PDH CS, L major viab, DTT redox prof, Diaph act CS)
O=C(c1cccc(S(=O)(=O)N2CCOCC2)c1)N1CCN(Cc2ccc3c(c2)OCO3)CC1	none
CCCc1[nH]nc2c1C(c1cn[nH]c1-c1ccc(F)cc1)C(C#N)=C(N)O2 (centres undefined)	L major viab 73
N=c1c(-c2nc3ccccc3[nH]2)cc(C(=O)c2ccco2)nn1-c1ccccc1	L major viab 100
CC1CN(CC(O)COc2ccc(C(=O)c3ccccc3)cc2)CC(C)O1 (centres undefined)	L major viab 79.0
O=C(Nc1cc(Cl)ccc1N1CCOCC1)c1ccc2c(c1)OCO2	none (no result: Diaph inh CS, G6PDH CS, L major viab, DTT redox prof, Diaph act CS)
Cc1nc(N)sc1C(=O)N/N=C/c1ccc([N+](=O)[O-])cc1	none (no result: Diaph inh CS, G6PDH CS, L major viab, DTT redox prof, Diaph act CS)
C=CCN1CCN(c2ccncc2S(=O)(=O)N2CCCCC2)CC1	none (no result: Diaph inh CS, G6PDH CS, L major viab, DTT redox prof, Diaph act CS)
CCN(Cc1ccccc1)C(=O)c1c(-c2ccccc2Cl)noc1C	none (no result: Diaph inh CS, G6PDH CS, L major viab, DTT redox prof, Diaph act CS)
O=C(CCl)Nc1ncc(S(=O)(=O)c2ccc([N+](=O)[O-])cc2)s1	none (no result: Diaph inh CS, G6PDH CS, L major viab, DTT redox prof, Diaph act CS)
COc1ccc(CNC(=O)c2cc(-c3cc(C)ccc3O)n[nH]2)cc1	none (no result: Diaph inh CS, G6PDH CS, L major viab, DTT redox prof, Diaph act CS)
CC(C)Oc1ccc(CNCC2(O)CCOC(C)(C)C2)cc1 (centres undefined)	none
CCOc1cc(C)c(Cl)cc1S(=O)(=O)n1ccnc1	L major viab 92
CCOC(=O)c1csc(Nc2nc3ccc(F)cc3s2)n1	L major viab 95.5
O=C(NCc1cccnc1)C1CCN(S(=O)(=O)c2cc(Cl)ccc2Cl)CC1	none (no result: Diaph inh CS, G6PDH CS, L major viab, DTT redox prof, Diaph act CS)
CN(C)S(=O)(=O)c1cccc(NC(=O)c2cncc(Br)c2)c1	L major viab 88
CCOc1ccccc1CN(Cc1ccco1)S(=O)(=O)c1ccc(-n2cnnn2)c(OC)c1	L major viab 69
C[C@H](CO)N1C[C@H](C)[C@@H](CN(C)C(=O)NC2CCCCC2)Oc2ccc(NC(=O)Cc3ccccc3)cc2C1=O	none (no result: Diaph inh CS, G6PDH CS, L major viab, DTT redox prof, Diaph act CS)
COc1ccccc1NC(=O)c1cnc(SCC(=O)NCCc2ccccc2)n(C)c1=O	none (no result: Diaph inh CS, G6PDH CS, L major viab, DTT redox prof, Diaph act CS)
COc1cnc(-c2ccccn2)nc1Oc1ccccc1Cl	none
COc1cnc(-c2ccccn2)nc1Oc1ccc(Cl)cc1	L major viab 71
Cc1ccc(S(=O)(=O)N2CCN(C(=O)CN3C(=O)c4ccc([N+](=O)[O-])cc4C3=O)CC2)cc1C	none (no result: Diaph inh CS, G6PDH CS, L major viab, DTT redox prof, Diaph act CS)
CCCCCCCC[n+]1cccc2c3ccccc3ccc21	L major viab 101
CC(C)(C)c1ccc(/C=C/C(=O)Nc2ccncc2)cc1	L major viab 88
Clc1ccc(OCCOCCN2CCc3ccccc3C2)c(Cl)c1	L major viab 88
O=C(Nc1cccn(Cc2cccc(F)c2)c1=O)NC1CCCCC1	Diaph inh CS 50, L major viab 83
Nc1ncc(Br)cc1N=Cc1ccccc1	PfGluPho inh 89
Cc1cc(-c2cc(-c3ccc(Cl)cc3)nc(N)c2C#N)co1	L major viab 62.3
Cc1ccc(CN=c2c([N+](=O)[O-])nn(-c3cccc(C)c3)n2O)cc1	none
CCOC(=O)CC(NC(=O)C(CC)c1ccccc1)c1ccccc1Cl (centres undefined)	L major viab 94.9
COc1ccc(C(C(=O)NC(C)(C)C)N(C(=O)Cn2nnc3ccccc32)c2cccc(C(C)=O)c2)cc1O (centres undefined)	none (no result: Diaph inh CS, G6PDH CS, L major viab, DTT redox prof, Diaph act CS)
COc1ccc(NC(=O)C2CCN(S(=O)(=O)c3ccc4c(c3)NC(=O)CO4)CC2)cc1	none (no result: Diaph inh CS, G6PDH CS, L major viab, DTT redox prof, Diaph act CS)
CSc1cccc(NC(=S)N(Cc2ccccc2)Cc2cccnc2)c1	L major viab 95.9
OCC[C@@H]1C[C@H](O)[C@@H](O)[C@]2(OCc3ccccc32)O1	none (no result: Diaph inh CS, G6PDH CS, L major viab, DTT redox prof, Diaph act CS)
CCOc1ccc(NC(=O)c2ccc(NC(=O)c3cn4c5c(c(N6CCN(C)CC6)c(F)cc5c3=O)OCC4C)cc2)cc1 (centres undefined)	L major viab 92.9
CCOC(=O)c1c(C)[nH]c(C(=O)COc2ccc3ccc(=O)oc3c2)c1C	none (no result: Diaph inh CS, G6PDH CS, L major viab, DTT redox prof, Diaph act CS)
COC(=O)c1ccc(NC(=O)CCN2CCN(Cc3ccccc3)CC2)cc1	L major viab 75
COc1cc2c(cc1NS(=O)(=O)N1CCCCC1)oc1ccccc12	L major viab 96
CC1CCCN(CCC(=O)Nc2ccc3c(c2)CCC3)C1 (centres undefined)	L major viab 61
O=C(N/C(=C/C=C/c1ccccc1)C(=O)N1CCCCC1)c1ccc([N+](=O)[O-])cc1	L major viab 61.2
COc1cccc(C(C(=O)NC2CCCCC2)N(C(=O)c2csnn2)C2CC2)c1 (centres undefined)	none (no result: Diaph inh CS, G6PDH CS, L major viab, DTT redox prof, Diaph act CS)
Cc1cc(C)n(C(=O)CCCCCCCCC(=O)n2nc(C)cc2C)n1	none
CC(C)c1ccc(Nc2nnc(SCC(=O)Nc3ncc(S(=O)(=O)c4ccc([N+](=O)[O-])cc4)s3)s2)cc1	none
COc1ccc(-n2c(CN3CCN(Cc4ccccc4)CC3)nc3ccc([N+](=O)[O-])cc3c2=O)c(OC)c1	none
COc1ccc(CC(=O)NNS(=O)(=O)c2ccc([N+](=O)[O-])cc2)cc1OC	none (no result: Diaph inh CS, G6PDH CS, L major viab, DTT redox prof, Diaph act CS)
CC(=O)NC(CCS(C)(=O)=O)C(=O)Nc1cc(Cl)ccc1Cl (centres undefined)	none
O=S(=O)(c1ccc(Cl)s1)N1CCN(C/C=C/c2ccccc2)CC1	L major viab 83
O=C(Nc1ccc(S(=O)(=O)Nc2nccs2)cc1)c1ccc(N2C(=O)c3ccccc3C2=O)cc1	L major viab 101
O=C(OCCN1CCN(C2=NS(=O)(=O)c3ccccc32)CC1)c1cccc(Br)c1	none (no result: Diaph inh CS, G6PDH CS, L major viab, DTT redox prof, Diaph act CS)
Cc1cc(C)n(CCCNC(=O)CCNS(=O)(=O)c2ccccc2C(F)(F)F)n1	none (no result: Diaph inh CS, G6PDH CS, L major viab, DTT redox prof, Diaph act CS)
CN(C)c1nc(Nc2ccc(F)cc2)nc(Oc2ccc(F)cc2)n1	none (no result: Diaph inh CS, G6PDH CS, L major viab, DTT redox prof, Diaph act CS)
O=C(Cn1cc2c(n1)CCCC2)NC1CCN(Cc2ccccc2)CC1	L major viab 72
O=C1CCC/C(=N/Nc2ccc(Cl)cc2)C1	L major viab 98.6
Cc1sc2nc(CN3CCCC3)nc(Cl)c2c1C	L major viab 86.2
O=C(Cn1cnc([N+](=O)[O-])n1)N/N=C/c1cc(Cl)ccc1O	L major viab 100.2
O=C1c2ccccc2C2(c3ccccc3)N1CCN2C(=O)C(Cl)(Cl)Cl (centres undefined)	none (no result: Diaph inh CS, G6PDH CS, L major viab, DTT redox prof, Diaph act CS)
COc1ccc(N(C)C(=O)c2cc3c(Cl)nc4ccccc4c3s2)cc1	none
CCN(CC)S(=O)(=O)c1cc(NS(=O)(=O)c2cc(Cl)ccc2Cl)ccc1C	L major viab 51
COc1cccc(NC(=O)c2cccc(S(=O)(=O)N3CCN(Cc4ccccc4)CC3)c2)c1	none (no result: Diaph inh CS, G6PDH CS, L major viab, DTT redox prof, Diaph act CS)
CCN(C(=O)c1cc2c(=O)[nH]c3ccc(C)cc3c2s1)c1ccc(OC)cc1	none (no result: Diaph inh CS, G6PDH CS, L major viab, DTT redox prof, Diaph act CS)
COCCCn1c(SCc2ccccc2)nc2cc(OC)c(OC)cc2c1=N	L major viab 64
Cc1ccc2cc(CN(CCCN(C)C)C(=O)NCc3ccccc3)c(=O)[nH]c2c1C	none
Cc1ccc(Cl)cc1NC(=S)N(CCCN1CCOCC1)Cc1ccccn1	none
Cc1ccc(S(=O)(=O)N2CCN(CC3CC4C=CC3C4)CC2)cc1 (centres undefined)	none (no result: Diaph inh CS, G6PDH CS, L major viab, DTT redox prof, Diaph act CS)
COC(=O)Cn1c(=NC(=O)c2ccc(S(=O)(=O)N3CCc4ccccc4C3)cc2)sc2cc(OC)ccc21	L major viab 87

Screening results as filed in PubChem BioAssay.
